Source: ChEMBL document CHEMBL3621107, “Ring fusion strategy for synthesis and lead optimization of sulfur-substituted anthra[1,2-c][1,2,5]thiadiazole-6,11-dione derivatives as promising scaffold of antitumor agents” (Eur J Med Chem, 2015)

Key:
K562 = assay: Cytotoxicity against human K562 cells assessed as cell growth at 10 uM after 48 hrs by SRB assay relative to control; type: functional; conditions: K562, 48 h, read-out: Activity
Outline: (§1)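 First-stage NCI-60 screen by the NCI Developmental Therapeutics Program. Each compound was tested once at a single concentration of 10 μM against the 60-cell-line panel. Growth percentage was reported for each cell line.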

HOP-62 = assay: Cytotoxicity against human HOP62 cells assessed as cell growth at 10 uM after 48 hrs by SRB assay relative to control; type: functional; conditions: HOP-62, 48 h, read-out: Activity; outline: as §1
SR = assay: Cytotoxicity against human SR cells assessed as cell growth at 10 uM after 48 hrs by SRB assay relative to control; type: functional; conditions: read-out: Activity
Outline: (§2)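 NCI-60 one-dose screen run by NCI DTP: each cell line exposed to a single 10 µM dose, and percentage growth recorded against untreated growth.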

MCF7 = assay: Cytotoxicity against human MCF7 cells assessed as cell growth at 10 uM after 48 hrs by SRB assay relative to control; type: functional; conditions: MCF7, 48 h, read-out: Activity; outline: as §1
COLO 205 = assay: Cytotoxicity against human COLO205 cells assessed as cell growth at 10 uM after 48 hrs by SRB assay relative to control; type: functional; conditions: COLO 205, 48 h, read-out: Activity; outline: as §1
NCI/ADR-RES = assay: Cytotoxicity against human NCI/ADR-RES cells assessed as cell growth at 10 uM after 48 hrs by SRB assay relative to control; type: functional; conditions: read-out: Activity
Outline: (§3)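 First-stage NCI DTP one-dose screen against the 60 human tumour cell line panel. Compounds were tested at a single 10 μM level, and results are given as growth percentage.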

SF-268 = assay: Cytotoxicity against human SF268 cells assessed as cell growth at 10 uM after 48 hrs by SRB assay relative to control; type: functional; conditions: SF-268, 48 h, read-out: Activity; outline: as §3
RPMI-8226 = assay: Cytotoxicity against human RPMI8226 cells assessed as cell growth at 10 uM after 48 hrs by SRB assay relative to control; type: functional; conditions: RPMI-8226, 48 h, read-out: Activity; outline: as §3
HCT-116 = assay: Cytotoxicity against human HCT116 cells assessed as cell growth at 10 uM after 48 hrs by SRB assay relative to control; type: functional; conditions: HCT-116, 48 h, read-out: Activity; outline: as §1
SF-539 = assay: Cytotoxicity against human SF539 cells assessed as cell growth at 10 uM after 48 hrs by SRB assay relative to control; type: functional; conditions: SF-539, 48 h, read-out: Activity; outline: as §3
UACC-257 = assay: Cytotoxicity against human UACC257 cells assessed as cell growth at 10 uM after 48 hrs by SRB assay relative to control; type: functional; conditions: UACC-257, 48 h, read-out: Activity; outline: as §2
HL-60(TB) = assay: Cytotoxicity against human HL-60(TB) cells assessed as cell growth at 10 uM after 48 hrs by SRB assay relative to control; type: functional; conditions: HL-60, 48 h, read-out: Activity
Outline: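 NCI Developmental Therapeutics Program 60-cell-line screen, first stage: a single dose of 10 μM against the panel, reported as percentage growth.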

SNB-75 = assay: Cytotoxicity against human SNB75 cells assessed as cell growth at 10 uM after 48 hrs by SRB assay relative to control; type: functional; conditions: SNB-75, 48 h, read-out: Activity; outline: as §2
SN12C = assay: Cytotoxicity against human SN12C cells assessed as cell growth at 10 uM after 48 hrs by SRB assay relative to control; type: functional; conditions: read-out: Activity; outline: as §3
MOLT-4 = assay: Cytotoxicity against human MOLT4 cells assessed as cell growth at 10 uM after 48 hrs by SRB assay relative to control; type: functional; conditions: MOLT-4, 48 h, read-out: Activity; outline: as §3
MDA-MB-435 = assay: Cytotoxicity against human MDA-MB-435 cells assessed as cell growth at 10 uM after 48 hrs by SRB assay relative to control; type: functional; conditions: MDA-MB-435, 48 h, read-out: Activity; outline: as §3
OVCAR-3 = assay: Cytotoxicity against human OVCAR3 cells assessed as cell growth at 10 uM after 48 hrs by SRB assay relative to control; type: functional; conditions: OVCAR-3, 48 h, read-out: Activity; outline: as §3
SK-MEL-2 = assay: Cytotoxicity against human SK-MEL-2 cells after 48 hrs by SRB assay; type: functional; conditions: SK-MEL-2, 48 h
Outline: (§4)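 Second-stage NCI-60 panel run by the NCI Developmental Therapeutics Program, covering nine tumour subpanels. Five concentrations were tested: 0.01, 0.1, 1, 10 and 100 μM. Percentage growth at each level was plotted against log10 drug concentration. GI50, TGI and LC50 were read from these dose-response curves. Subpanel MID values were divided into the full-panel MID to give selectivity ratios.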

SNB-19 = assay: Cytotoxicity against human SNB19 cells assessed as cell growth at 10 uM after 48 hrs by SRB assay relative to control; type: functional; conditions: SNB-19, 48 h, read-out: Activity; outline: as §2
A549 = assay: Cytotoxicity against human A549 cells assessed as cell growth at 10 uM after 48 hrs by SRB assay relative to control; type: functional; conditions: A549, 48 h, read-out: Activity; outline: as §1
UO-31 = assay: Cytotoxicity against human UO31 cells assessed as cell growth at 10 uM after 48 hrs by SRB assay relative to control; type: functional; conditions: UO-31, 48 h, read-out: Activity; outline: as §2
NCI-H522 = assay: Cytotoxicity against human NCI-H522 cells assessed as cell growth at 10 uM after 48 hrs by SRB assay relative to control; type: functional; conditions: NCI-H522, 48 h, read-out: Activity; outline: as §3
CAKI-1 = assay: Cytotoxicity against human Caki1 cells assessed as cell growth at 10 uM after 48 hrs by SRB assay relative to control; type: functional; conditions: CAKI-1, 48 h, read-out: Activity; outline: as §1
MDA-MB-468 = assay: Cytotoxicity against human MDA-MB-468 cells assessed as cell growth at 10 uM after 48 hrs by SRB assay relative to control; type: functional; conditions: MDA-MB-468, 48 h, read-out: Activity; outline: as §3
OVCAR-4 = assay: Cytotoxicity against human OVCAR4 cells after 48 hrs by SRB assay; type: functional; conditions: OVCAR-4, 48 h; outline: as §4
SF-295 = assay: Cytotoxicity against human SF295 cells assessed as cell growth at 10 uM after 48 hrs by SRB assay relative to control; type: functional; conditions: SF-295, 48 h, read-out: Activity; outline: as §3
PC-3 = assay: Cytotoxicity against human PC3 cells after 48 hrs by SRB assay; type: functional, cell-based; conditions: PC-3, 48 h; outline: as §4
OVCAR-8 = assay: Cytotoxicity against human OVCAR8 cells assessed as cell growth at 10 uM after 48 hrs by SRB assay relative to control; type: functional; conditions: OVCAR-8, 48 h, read-out: Activity; outline: as §3

| Compound | growth at 10 µM (K562) | growth at 10 µM (HOP-62) | growth at 10 µM (SR) | growth at 10 µM (MCF7) | growth at 10 µM (COLO 205) | growth at 10 µM (NCI/ADR-RES) | growth at 10 µM (SF-268) | growth at 10 µM (RPMI-8226) | growth at 10 µM (HCT-116) | growth at 10 µM (SF-539) | growth at 10 µM (UACC-257) | growth at 10 µM (HL-60(TB)) | growth at 10 µM (SNB-75) | growth at 10 µM (SN12C) | growth at 10 µM (MOLT-4) | growth at 10 µM (MDA-MB-435) | growth at 10 µM (OVCAR-3) | growth at 10 µM (SNB-19) | growth at 10 µM (A549) | growth at 10 µM (UO-31) | further results |
| --- | --- | --- | --- | --- | --- | --- | --- | --- | --- | --- | --- | --- | --- | --- | --- | --- | --- | --- | --- | --- | --- |
| O=C1c2ccccc2C(=O)c2c1cc(Sc1ccccc1Br)c1nsnc21 | 29.7% | 4.88% | 2.94% | -6.39% | 97.4% | -29.9% | -5.11% | 9.4% | 16.6% | -5.66% | 4.75% | -44% | 47.2% | 22.6% | 29.7% | -73% | -65.8% | 71.4% | 95.4% | 56.1% | GI50 (SK-MEL-2): 13.8 µM; LC50 (SK-MEL-2): > 50 µM; TGI (SK-MEL-2): 34.1 µM; growth at 10 µM (NCI-H522): 30.8%; growth at 10 µM (CAKI-1): 29.7%; growth at 10 µM (MDA-MB-468): -79.9%; GI50 (OVCAR-4): 2.78 µM; LC50 (OVCAR-4): 30.1 µM; TGI (OVCAR-4): 10.1 µM; growth at 10 µM (SF-295): 100%; IC50 (PC-3): 5.76 µM; growth at 10 µM (OVCAR-8): 2.47% |
| CSc1ccc(Sc2cc3c(c4nsnc24)C(=O)c2ccccc2C3=O)cc1 | 67.5% | 102% | 96.3% | 82.9% | 117% | 91.8% | 89.7% | 88.6% | 102% | 96.5% | 110% | 105% | 75.1% | 98% | 59.9% | 118% | 103% | 102% | 105% | 67.6% | growth at 10 µM (NCI-H522): 95.4%; growth at 10 µM (CAKI-1): 99.4%; growth at 10 µM (MDA-MB-468): 82.2%; growth at 10 µM (SF-295): 98.9%; IC50 (PC-3): > 15 µM; growth at 10 µM (OVCAR-8): 97.4% |
